# NR2E3 ag-1 = NR2E3 (human) agonism; Q9Y5X4; GST-NR2E3/biotin-RetCOR TR-FRET, 1536-well; inhibition of corepressor binding, % at 4.78 µM; hit rate 0.12% among 320,000; AID 2300;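 active means percent inhibition above the cutoff of mean plus 3 SD of all tested compounds, set per screening campaign, cut at about 20% in these data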;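 further: 0% = DMSO wells and 100% = biotin wells as full block of FRET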
# Target sequence (Q9Y5X4 whole entry, looked up): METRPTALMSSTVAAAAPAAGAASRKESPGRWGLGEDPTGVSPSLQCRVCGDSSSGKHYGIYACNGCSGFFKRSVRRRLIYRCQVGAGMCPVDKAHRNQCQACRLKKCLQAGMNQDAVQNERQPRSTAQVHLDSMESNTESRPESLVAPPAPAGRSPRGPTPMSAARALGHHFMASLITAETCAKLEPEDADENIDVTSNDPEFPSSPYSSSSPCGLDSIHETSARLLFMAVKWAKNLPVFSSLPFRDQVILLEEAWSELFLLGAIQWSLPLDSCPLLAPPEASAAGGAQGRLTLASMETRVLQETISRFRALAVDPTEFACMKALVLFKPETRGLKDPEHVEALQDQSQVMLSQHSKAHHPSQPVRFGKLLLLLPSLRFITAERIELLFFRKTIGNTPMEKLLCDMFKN
#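 Material: NR2E3–RetCOR corepressor complex / Amount: 1.35 nM GST-NR2E3 / Medium: Tris pH 7.5 / Compound: single nominal compound dose of 4.8 µM / Incubation: 5 h at 4 °C / Technique: TR-FRET, Eu(K)-anti-GST donor, streptavidin-D2 acceptor, ex 340, em 617/671 nm / Read-out basis: percent loss of FRET ratio relative to control wells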
# PP5 primary = PP5 (human) phosphatase inhibition; P53041; hit rate 0.18% among 320,000; inhibition, % at 6.7 µM; purified PP5c, OMFP substrate fluorescence;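 active means inhibition above the campaign's mean inhibition across all tested compounds plus 3 SD, cut at about 9.5% in these data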;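 further: 0% = DMSO only and 100% = 100 µM cantharidin control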
# PP1 inh = blocks human PP1-alpha phosphatase, a PP5 counter-screen; hit rate 0.9% among 320,000; P62136; purified PP1alpha, OMFP fluorescence; inhibition, % at 6.7 µM; AID 2235;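 active means inhibition above the mean inhibition of all tested compounds plus 3 SD, computed separately for each screening campaign, cut at about 15% in these data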
# NR2E3 ag-2 = agonists of human NR2E3 nuclear receptor | Q9Y5X4 | CHO-S Gal4-NCOR/VP16-NR2E3 two-hybrid, luciferase | inhibition of corepressor binding, % at 3.98 µM | hit rate 0.35% among 360,000 | AID 602229;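 active means inhibition above the mean of all tested compounds plus 3 SD, cut at about 70% in these data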;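 further: 0% = DMSO with NR2E3 transfected cells and 100% = cells lacking NR2E3 construct; higher means lower luciferase signal from less NR2E3 corepressor binding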
# PP1 inh confirm = confirmation of human PP1 phosphatase inhibitors. shares compounds with PP1 inh. purified PP1alpha, OMFP substrate fluorescence. inhibition, % at 6.7 µM. hit rate 52% among 1,900. AID 2358;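 active means mean PP1 inhibition above a set limit taken from the earlier primary screen, cut at about 15% in these data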
# PP5 counter = PP5 phosphatase inhibition, counter-screen for PP1 inhibitors. purified PP5c, OMFP fluorescence. shares compounds with PP1 inh. hit rate 4% among 1,900. inhibition, % at 6.7 µM;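 active means mean PP5 inhibition over triplicate wells above about 9.5% taken from the earlier PP1 screen, limit read from the data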
# An asterisk follows results filed as active; · = no result given. A selection: hits, their analogues and other compounds. The true share with any hit is near 1.3%.
SMILES,NR2E3 ag-1,PP5 primary,PP1 inh,NR2E3 ag-2,PP1 inh confirm,PP5 counter
O=C(COc1ccc(F)cc1Cl)Nc1nc(-c2ccccn2)cs1,2,1,42*,34,43*,-2
Cc1ccccc1/C=N/Nc1nc2ccccc2c(=O)n1O,-1,3,2,-24,·,·
O=C(Nc1cc(S(=O)(=O)N2CCOCC2)ccc1O)c1ccc(NS(=O)(=O)c2ccc(Cl)s2)cc1,1,-1,-4,18,·,·
O=S(=O)(c1ccc(SCc2ccc(Cl)cc2)nc1)N1CCCC1,0,4,2,-19,·,·
COc1ccnc(CS(=O)c2nc3cc(OC(F)F)ccc3[nH]2)c1OC (centres undefined),1,-2,1,·,·,·
COc1ccc(N2C3=C(CC4=C2CCCC4=O)C(=O)CCC3)cc1,-4,0,34*,-36,3,4
O=C(Nc1nc(-c2ccccn2)cs1)c1ncc(Cl)c(Cl)c1Cl,-2,2,37*,-2,41*,1
CC(C)C[C@H](NC(=O)c1nc[nH]c1C(=O)NC(c1ccccc1)c1ccccc1)C(=O)OCc1ccccc1,-1,2,19*,-20,11,3
Cc1cc(C)c(OCC(=O)NCC2CCCO2)c(C)c1 (centres undefined),4,3,42*,-17,-1,-2
C#CCOCCOCCOCCNc1nc(N2CCN(C(=O)[C@H](Cc3cc4ccccc4[nH]3)n3cc([C@@H](N)CC(C)C)nn3)CC2)nc(N2CCN(C(=O)[C@H](Cc3cc4ccccc4[nH]3)n3cc([C@@H](N)CC(C)C)nn3)CC2)n1,-2,7,43*,-14,-8,2
COc1ccc(-c2ccc3c(N)c(C(=O)c4cccc(OC)c4)sc3n2)cc1,3,7,30*,-90,26*,-3
COc1ccccc1N1CCN(C(=O)COc2ccc(S(=O)(=O)NC(C)(C)C)cc2)CC1,2,1,0,·,·,·
COC(=O)C1=COC(C)C2CN3CCc4c([nH]c5ccccc45)C3CC12 (centres undefined),1,5,20*,-14,-3,18*
C#CCN(C(=O)c1ccc(OC)c(OC2CCN(C(C)C)CC2)c1)C1CCCCC1,·,·,·,12,·,·
Clc1cccc(Cl)c1CNc1ccc(N2CCCC2)cc1,-6,3,19*,·,1,2
COc1cc(OC)cc(C(=O)NNC(=S)NC2CC2)c1,-4,2,-2,-6,·,·
COc1cccc2cc(C(=O)C3=C(O)C(=O)N(CCN4CCOCC4)C3c3ccc(C(C)(C)C)cc3)oc12 (centres undefined),9,4,21*,-42,27*,1
c1ccc(N2CCN(c3cccc(-c4cc5ccccc5s4)n3)CC2)nc1,·,·,·,11,·,·
Cc1ccsc1C(=O)N1CCC1(C)C(=O)Nc1cccc(C#N)c1 (centres undefined),·,·,·,8,·,·
CCOc1ccc(CCNC(=O)C2CSC3(C)CCC(=O)N23)cc1OCC (centres undefined),1,1,3,-24,·,·
COc1cccc(-n2nnc3c(=O)n(Cc4ccc(C)cc4)cnc32)c1,1,1,1,-30,·,·
Cn1cccc1C(=O)N1CCN(S(=O)(=O)c2ccccc2)CC1,2,0,50*,11,-2,0
Cc1cc(C)n2nc(SCC(=O)N3CCCC(C)C3)nc2n1 (centres undefined),·,·,·,-24,·,·
CCc1nnc(NC(=O)c2sc3nc4c(cc3c2N)CCCCCC4)s1,4,2,22*,-95,29*,-5
CCOC(=O)C1=CC[C@@H](c2ccc([N+](=O)[O-])cc2)N(S(=O)(=O)c2ccc(C)cc2)[C@H]1c1ccccc1,·,·,·,-18,·,·
SMILES,NR2E3 ag-1,PP5 primary,PP1 inh,NR2E3 ag-2,PP1 inh confirm,PP5 counter
c1ccc(Cn2nnc(CNc3ccccc3)c2-c2c(CNc3ccccc3)nnn2Cc2ccccc2)cc1,-3,4,23*,-46,4,1
CCCOc1cc(N)ccc1C(=O)OCCN(CC)CC,-2,-2,1,-3,·,·
N#CCCN(C(=O)COC(=O)CCN=C1NS(=O)(=O)c2ccccc21)c1ccc(F)cc1,-3,-1,39*,-7,-3,-2
CCN1/C(=C/C=C/c2sc3ccccc3[n+]2CC)Sc2ccccc21,1,6,18*,20,-8,9
CC1(C(=O)NS(=O)(=O)C2CC2)CCN(C(=O)COCc2ccccc2)C1 (centres undefined),·,·,·,-13,·,·
Cc1ccc(S(=O)(=O)N(CC(=O)N=Nc2c(O)[nH]c3ccccc23)c2ccc(C)c(C)c2)cc1,-3,4,19*,-9,19*,1
COc1ccc(Cl)cc1C(=O)Nc1cccc(-c2ccc3nncn3n2)c1,-164,1,51*,20,45*,0
CCN(CC)C(=O)CSc1ncnc2c(-c3cccs3)nsc12,-2,3,25*,-80,6,-3
COC(=O)c1sccc1OCc1cccc(OC)c1,-4,1,-2,-24,·,·
Cc1ccc(-n2c(SCC(=O)N/N=C/c3c(C)nn(-c4ccccc4)c3C)nc3ccccc3c2=O)cc1,2,1,1,-12,·,·
O=S(=O)(c1cccc(Br)c1)N1CCN(c2ncnc3scc(-c4ccccc4)c23)CC1,·,·,·,-37,·,·
CCOc1ccc(C2C(C(=O)c3ccc(C)o3)=C(O)C(=O)N2c2cc(C)on2)cc1OC (centres undefined),4,0,9,-1,·,·
Cc1cc(C)c2nc(NNC(=O)c3ccc(S(=O)(=O)N4CCc5ccccc5C4)cc3)sc2c1,0,1,22*,-46,27*,1
Cc1cccc(N2C(=O)C(O)=C(C(=O)c3cccs3)C2c2cccc(Oc3ccccc3)c2)n1 (centres undefined),1,0,25*,0,25*,-2
O=c1c(O)cccc2cc(O)c(O)c(O)c12,16,2,21*,9,14,-3
Cc1ccc(S(=O)(=O)NCc2ccc(C(=O)N3CCN(c4ccccn4)CC3)cc2)cc1,1,5,-6,5,·,·
O=C(/C=C/c1ccco1)Nc1nc(-c2ccccn2)cs1,4,2,32*,-16,40*,-2
O=C(Nc1ncc(Cc2ccccc2Cl)s1)C1=NCCN1,-1,1,-4,18,·,·
